Source: publication PMC6247064 (Cancer Science, 2018)
In brackets after ≈: the same amount, converted by molar mass.

Assays:
[1] = test system: BRCA wild-type recurrent high-grade serous ovarian cancer; details: phase 2, 8 of 28 women, intention-to-treat population; cited from earlier work
Calu-6 xenograft = details: cited from earlier work
advanced solid tumors = details: cited from earlier work
[2] = Phase 1 study: noncompartmental plasma pharmacokinetics; format: in vivo, human; details: for C av,72 (average plasma concentration over 72 h): geometric mean (CV%)
In short: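 The test compound was given as a 1-h IV infusion at 80 or 105 mg/m2 every 14 days. Plasma levels were measured by validated LC/MS/MS and analysed noncompartmentally. C av,72 is the mean plasma concentration over 72 h after infusion. Accumulation ratio is cycle 2 day 1 AUC(0-24) divided by cycle 1 day 1 AUC(0-24). Values are geometric means.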

For `COc1cccc(OCCCN)c1-c1cc(Nc2cnc(C#N)cn2)n[nH]1` [Prexasertib], the Partial responses [1] is listed as 29%, the “IC50 derived from the single-agent Calu-6 xenograft model” value (Calu-6 xenograft; plasma concentration) is listed as 0.0141 µg/mL (≈ 0.0386 µM) and the “Median AUC(0-72) predicted to achieve the maximal tumor response” value (Calu-6 xenograft; predicted from Calu-6 xenograft PK/pharmacodynamic model, monotherapy) is listed as 1896 ng·h/mL. For the same molecule, the “Best overall response of stable disease” value (advanced solid tumors; US phase 1, 15 of 45 patients) was 33%, the Partial response (advanced solid tumors; US phase 1, 45 patients, Two patients (SCC of the anus, SCC of the head and neck)) was 4% and the Recommended prexasertib dose (advanced solid tumors; US phase 1, administered once every 14 days) was 105 mg/m^2. For the same molecule, the “Patients with tumor shrinkage” value (advanced solid tumors; phase 1 trial in non-Japanese patients) was 10 of 34, the “C av,72 (average plasma concentration over 72 h)” value ([2]; 80 mg/m^2 1-h IV infusion, Cycle 1, day 1, N 6) was 23.1 (22) ng/mL and the “C av,72 (average plasma concentration over 72 h)” value ([2]; 80 mg/m^2 1-h IV infusion, Cycle 2, day 1, N 4) was 24.8 (16) ng/mL. For the same molecule, the “C av,72 (average plasma concentration over 72 h)” value ([2]; 105 mg/m^2 1-h IV infusion, Cycle 1, day 1, N 6) was 30.0 (13) ng/mL, the “C av,72 (average plasma concentration over 72 h)” value ([2]; 105 mg/m^2 1-h IV infusion, Cycle 2, day 1, N 3) was 31.5 (22) ng/mL and the “Intercycle accumulation between cycle 1 and cycle 2” value ([2]; both treatment groups) was “no intercycle accumulation”.
